Bioassay records from PubChem.
MrgX1 ag – human MrgX1 receptor agonism, primary screen. hit rate 0.44% among 310,000. B-score at 10 µM. MrgX1-HEK293 cells, Fluo-4 calcium fluorescence, agonist mode; stronger effect = higher value;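 active = calcium response B-score plate-corrected fluorescence ratio at least 3 library SD, with starting fluorescence B-score inside 5 SD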
Target sequence (Q96LB2 whole entry, looked up): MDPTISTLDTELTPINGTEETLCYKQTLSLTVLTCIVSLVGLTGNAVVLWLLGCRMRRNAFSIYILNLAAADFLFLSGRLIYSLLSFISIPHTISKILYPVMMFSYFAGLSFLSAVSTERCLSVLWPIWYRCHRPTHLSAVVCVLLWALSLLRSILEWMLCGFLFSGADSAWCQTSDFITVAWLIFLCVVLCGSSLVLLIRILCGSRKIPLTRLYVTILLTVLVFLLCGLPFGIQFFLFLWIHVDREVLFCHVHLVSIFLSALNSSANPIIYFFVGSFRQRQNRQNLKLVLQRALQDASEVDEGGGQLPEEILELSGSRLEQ
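Test system: HEK293 cells stably expressing human MrgX1 receptor; amount: 15,000 cells per well; doses: compound delivered in addition one of three; times: overnight plating before 1 h dye loading; detection: Fluo-4 NW calcium-flux fluorescence, kinetic read; read-out basis: B-scored fluorescence response ratio; controls: positive and negative controls per plate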
RGS4 block – inhibitors of human RGS4 | HEK293 M3R/RGS4 inducible, Fluo-4 calcium flux; stronger effect = higher value; triggered by carbachol at its EC20 | hit rate 0.45% among 310,000 | B-score at 10 µM | P49798;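 active = B-score, a plate-corrected calcium signal, over three deviations above library mean, with baseline fluorescence within five deviations of library mean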;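 note: RGS4 expression induced by doxycycline in cells with stable M3 receptor; B-score is computed from the integrated fluorescence ratio over baseline after carbachol; higher B-score means a larger calcium signal and so more RGS4 inhibition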
Target sequence (P49798 whole entry, looked up): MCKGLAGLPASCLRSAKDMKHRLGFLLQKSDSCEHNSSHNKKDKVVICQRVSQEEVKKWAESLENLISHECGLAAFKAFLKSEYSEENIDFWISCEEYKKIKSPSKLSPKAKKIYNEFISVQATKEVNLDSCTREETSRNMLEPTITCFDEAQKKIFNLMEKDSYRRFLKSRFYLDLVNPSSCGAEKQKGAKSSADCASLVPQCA
MrgX1 antagonist – blocks BAM8-22 activation of human MrgX1 receptor. Q96LB2. MRGX1-HEK293 calcium flux, Fluo-4, BAM8-22 antagonism; stronger effect = lower value. B-score at 10 µM. hit rate 1.3% among 310,000;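 active = calcium-response B-score plate-corrected more than 3 library SD below zero, starting fluorescence within 5 deviations, no agonist response on first addition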;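 note: peak minus trough fluorescence over baseline after final BAM8-22 challenge near maximal dose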
MrgX1 PAM – human MrgX1 positive allosteric modulation, primary screen; B-score at 10 µM; AID 588675; Q96LB2; hit rate 0.63% among 310,000; MrgX1-HEK293, Fluo-4 calcium flux, FDSS; stronger effect = higher value;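 active = plate-corrected calcium response at least 3 library SD above typical, normal starting fluorescence, not activating the receptor alone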;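 note: compound read alongside a low EC10 to EC30 dose of BAM8-22 agonist; peak minus trough fluorescence over baseline measured at the second addition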
RGS4 pot – potentiators or activators of RGS4; HEK293 M3R/inducible RGS4, carbachol calcium flux Fluo4; stronger effect = lower value; B-score at 10 µM; hit rate 0.92% among 310,000; AID 463111;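 active = B-score of the integrated calcium signal more than 4 SD below the library mean, with starting fluorescence not abnormally high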;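 note: negative B-score means reduced calcium response which marks RGS4 activation or potentiation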
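System – HEK293 FlpIn-TREx cells, stable M3R, doxycycline-inducible RGS4 · Reagent – ECmax carbachol challenge · Times – compound preincubation 20 min at room temperature before agonist · Technique – Fluo4 fluorescence kinetic imaging of calcium · Measure – B score of integrated Fluo4 ratio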
MrgX1 ant reconf – human MrgX1 receptor antagonism, re-confirmation screen | AID 602420 | hit rate 19% among 2,300 | shares compounds with MrgX1 antagonist | MrgX1-HEK293, BAM8-22 calcium flux, Fluo-4; stronger effect = lower value | remaining BAM8-22 calcium response % of control (stronger effect = lower value), % at 10 µM;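 active = remaining agonist calcium response no higher than 100% minus 3 SD of agonist-only control wells, with starting fluorescence near control levels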;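 note: agonist BAM8-22 given at a near maximal EC90 to ECmax level; peak minus minimum fluorescence divided by baseline after agonist addition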
HEK293 Ca flux – MrgX1 antagonist counter-screen hit in parental HEK293 cells; shares compounds with MrgX1 antagonist; Fluo-4 calcium fluorescence, FDSS; fluorescence ratio F(max-min)/F0 at 10 µM; hit rate 2% among 4,000; AID 624111;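 active = duplicate-averaged calcium fluorescence ratio at least three times the standard deviation of buffer wells, a nonspecific response in parental cells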
HEK293 Ca counter – counter-screen for MrgX1 allosteric activators: effect in parental HEK293 cells | shares compounds with MrgX1 antagonist | parental HEK293 calcium flux, Fluo-4 fluorescence ratio; stronger effect = higher value | fluorescence ratio F(max-min)/F0 at 10 µM | hit rate 0.4% among 4,000 | AID 624114;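 active = calcium fluorescence ratio, averaged over duplicates, at least 3 SD of the buffer-well ratio, meaning a nonspecific response in receptor-free cells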;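 note: untransfected parental HEK293 lacking MrgX1 used as counterscreen for MrgX1 allosteric activators; fluorescence change taken during the second addition on a kinetic imager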
HEK293 Ca cntr2 – counter-screen for MrgX1 activators: effect in parental HEK293 cells; fluorescence ratio F(max-min)/F0 at 10 µM; shares compounds with MrgX1 antagonist; hit rate 8.7% among 4,000; AID 624115; Fluo-4 calcium fluorescence (FDSS); stronger effect = higher value;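 active = calcium fluorescence ratio at least three times the spread of buffer wells, meaning a non-specific response in parental cells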
* marks the source's active call; other numbers are inactive results; i = inactive; nt = no result shown. An excerpt weighted towards active compounds, which were near 3.5% of everything screened.

SMILES	MrgX1 ag	RGS4 block	MrgX1 antagonist	MrgX1 PAM	RGS4 pot	MrgX1 ant reconf	HEK293 Ca flux	HEK293 Ca counter	HEK293 Ca cntr2
COc1cccc(OC)c1C(=O)OCCCOC(=O)c1c(OC)cccc1OC	i	i	i	i	i	nt	nt	nt	nt
Cc1ccc(N2C(=O)N(CC(=O)Nc3ccc(C)cc3Cl)C(=O)C2C)cc1 (stereo not drawn)	i	i	-10*	i	i	77%*	i	i	i
CCc1cc(=O)oc2cc(OC(C)=O)cc(OC(C)=O)c12	i	i	-8.3*	i	i	i	i	i	i
CCOC(=O)C1=C(C)N(C)C(C)=C(C(=O)OCC)C1c1ccccn1	i	i	-7.2*	i	i	i	i	i	i
Cc1nc2ccc(NC(=O)Cc3ccc4c(c3)OCCO4)cc2s1	i	i	-6.8*	i	i	i	i	i	i
O=C(O)CNC(=O)c1ccc(NC(=O)/C(=C/c2cccc([N+](=O)[O-])c2)NC(=O)c2ccco2)cc1	i	i	i	i	i	nt	nt	nt	nt
CCCCCNC(=O)c1cccc(S(=O)(=O)N2CC3(C)CC2CC(C)(C)C3)c1 (stereo not drawn)	i	i	i	i	i	nt	nt	nt	nt
CCn1ccnc1CN(C)Cc1c(C(=O)N2C[C@@H](C)O[C@@H](C)C2)nc2ccc(Cl)cn12	i	i	i	i	i	nt	nt	nt	nt
CCn1cnc2cc(NCc3ccc(C)cc3)ccc21	i	i	-4.6*	i	i	i	i	i	i
COCC(=O)Nc1nnc(COc2ccc(Cl)cc2)s1	i	i	-7.1*	i	i	i	i	i	i
Nc1nc(/C=C/c2ccc(F)cc2)nc(-c2ccccc2O)n1	i	i	-6.8*	i	i	84%*	i	i	i
COC(=O)c1ccc(NC(=O)CN2CCN(c3ccccc3)CC2)cc1	i	i	-6.7*	i	i	i	i	i	i
COC(=O)CCn1nnc(-c2cccs2)n1	i	i	-6.8*	i	i	75%*	i	i	i
CN(CCc1ccccn1)C(=O)CCC1CCCN(C(=O)c2cccc(N(C)C)c2)C1 (stereo not drawn)	i	i	i	i	i	nt	nt	nt	nt
Cc1ccc(S(=O)(=O)N(CC(=O)NC2CC2)c2ccc(C)c(Cl)c2)cc1	i	i	-5*	i	i	i	i	i	i
COc1ccc(N(CC(=O)NCc2ccccc2)S(=O)(=O)c2c(C)nn(C)c2C)cc1	i	i	-6.6*	i	i	i	i	i	i
O=S(=O)(Nc1c(O)ccc2ccccc12)c1cccc2ccccc12	i	i	i	i	i	nt	nt	nt	nt
O=c1cc(CN2CCN(Cc3ccc(F)cc3)C(CCO)C2)[nH]c2ccccc12 (stereo not drawn)	i	i	i	i	i	nt	nt	nt	nt
O=C(Cn1c(NCCO)nc2ccccc21)NCC1CCCO1 (stereo not drawn)	i	i	-4.7*	i	i	i	i	i	i
O=C(COc1ccccc1)NNC(=S)NC(=O)c1ccccc1	i	i	i	i	i	nt	nt	nt	nt
Cc1cc(S(=O)(=O)Nc2ccc(C(=O)NCc3cccnc3)cc2)ccc1F	i	i	i	i	i	nt	nt	nt	nt
